ChEMBL document CHEMBL1157965, “Mono-, Bi-, and triphenanthrenes from the tubers of Cremastra appendiculata” (J Nat Prod, 2006)

Experiments:
Format in all cases: functional, cell-based
WISH = experiment: Cytotoxicity against human WISH cells after 96 hrs by MTT assay
In short: (§1)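 Cells kept in RPMI 1640 with 10% FBS, 100 units/mL penicillin and 100 µg/mL streptomycin at 37 °C, humidified 5% CO2. Seeded at 1200 cells/well; compounds added after 24 h at five concentrations from DMSO stocks (0.1% DMSO final), three wells per concentration.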

HCT-8 = experiment: Cytotoxicity against human HCT8 cells after 96 hrs by MTT assay; details: HCT-8, 96 h; in short: as §1
A549 = experiment: Cytotoxicity against human A549 cells after 96 hrs by MTT assay; details: A549, 96 h; in short: as §1
A2780 = experiment: Cytotoxicity against human A2780 cells after 96 hrs by MTT assay; details: A2780, 96 h; in short: as §1
MCF7 = experiment: Cytotoxicity against human MCF7 cells after 96 hrs by MTT assay; details: MCF7, 96 h; in short: as §1
Bel-7402 = experiment: Cytotoxicity against human Bel7402 cells after 96 hrs by MTT assay; details: Bel-7402, 96 h; in short: as §1
BGC-823 = experiment: Cytotoxicity against human BGC823 cells after 96 hrs by MTT assay; details: BGC-823, 96 h; in short: as §1

With `COc1ccc2c(ccc3c(-c4c(O)cc(OC)c5c4ccc4cc(OC)ccc45)c(O)cc(OC)c32)c1` as the compound, how does the IC50 (WISH) read?
Its IC50 is 5 µM.

What about the IC50 (HCT-8) of the same compound?
The IC50 was 10.7 µM.

And the IC50 (A549)?
The IC50 was 11.6 µM.

And the IC50 (A2780)?
Its IC50 is 11 µM.

And the IC50 (MCF7)?
The IC50 was 11.9 µM.

What about the IC50 (Bel-7402) of the same compound?
The IC50 was 11.1 µM.

And the IC50 (BGC-823)?
Its IC50 is 9.5 µM.

`COc1ccc2c(ccc3c(-c4c(O)ccc5c4ccc4c(-c6c(O)cc(OC)c7c6ccc6cc(O)ccc67)c(O)cc(OC)c45)c(O)cc(OC)c32)c1` was tested. Which IC50 (WISH) did it give?
The IC50 was over 15 µM.

And the IC50 (HCT-8)?
The IC50 was 8 µM.

And the IC50 (A549)?
The IC50 was 11.6 µM.

What about the IC50 (A2780) of the same compound?
The IC50 was 8.1 µM.

And the IC50 (MCF7)?
The IC50 was 8.3 µM.

And the IC50 (Bel-7402)?
Its IC50 is 8.2 µM.

What about the IC50 (BGC-823) of the same compound?
Its IC50 is 8.4 µM.

`CC[C@@]1(O)C(=O)OCc2c1cc1n(c2=O)Cc2cc3c(CN(C)C)c(O)ccc3nc2-1` [TOPOTECAN] was tested. Which IC50 (WISH) did it give?
The IC50 was 1.3 µM.

And the IC50 (HCT-8)?
Its IC50 is 1.5 µM.

What about the IC50 (A549) of the same compound?
The IC50 was 3.3 µM.

And the IC50 (A2780)?
Its IC50 is 1.1 µM.

What about the IC50 (MCF7) of the same compound?
The IC50 was 1.9 µM.

And the IC50 (Bel-7402)?
The IC50 was 1.2 µM.

And the IC50 (BGC-823)?
The IC50 was 4.4 µM.

For `COc1cc(O)c(-c2c(O)cc(OC)c3c2ccc2cc(O)ccc23)c2ccc3cc(O)ccc3c12` [CIRRHOPETALANTHIN], which IC50 (WISH) is on record?
Its IC50 is over 22.7 µM.

And the IC50 (HCT-8)?
Its IC50 is 11.2 µM.

And the IC50 (A549)?
The IC50 was 17.8 µM.

What about the IC50 (A2780) of the same compound?
The IC50 was 13.2 µM.

And the IC50 (MCF7)?
Its IC50 is 12.5 µM.

And the IC50 (Bel-7402)?
Its IC50 is 8.4 µM.

And the IC50 (BGC-823)?
Its IC50 is 10.5 µM.

For `COc1ccc2c(ccc3cc(O)cc(OC)c32)c1`, which IC50 (WISH) is on record?
Its IC50 is over 5 µM.

What about the IC50 (HCT-8) of the same compound?
Its IC50 is over 5 µM.

What about the IC50 (A549) of the same compound?
Its IC50 is over 5 µM.

And the IC50 (A2780)?
The IC50 was over 5 µM.

And the IC50 (MCF7)?
Its IC50 is over 5 µM.

And the IC50 (Bel-7402)?
Its IC50 is over 5 µM.

What about the IC50 (BGC-823) of the same compound?
The IC50 was over 5 µM.

With `COC1=CC(=O)C(O)(CC(C)=O)c2ccc3cc(O)ccc3c21` (stereo not drawn) as the compound, how does the IC50 (WISH) read?
Its IC50 is over 16 µM.

What about the IC50 (HCT-8) of the same compound?
Its IC50 is over 16 µM.

What about the IC50 (A549) of the same compound?
The IC50 was over 16 µM.

And the IC50 (A2780)?
The IC50 was over 16 µM.

What about the IC50 (MCF7) of the same compound?
Its IC50 is over 16 µM.

And the IC50 (Bel-7402)?
The IC50 was over 16 µM.

And the IC50 (BGC-823)?
The IC50 was over 16 µM.

Which results are given for `COc1cc(O)cc2ccc3cc(O)ccc3c12` [FLAVANTHRININ]?
IC50 (WISH): > 20.8 µM; IC50 (HCT-8): > 20.8 µM; IC50 (A549): > 20.8 µM; IC50 (A2780): > 20.8 µM; IC50 (MCF7): > 20.8 µM; IC50 (Bel-7402): > 20.8 µM; IC50 (BGC-823): > 20.8 µM

Which results are given for `COC1=CC(=O)C(O)(CC(C)=O)c2ccc3cc(OC)ccc3c21` (stereo not drawn)?
IC50 (WISH): > 15.3 µM; IC50 (HCT-8): > 15.3 µM; IC50 (A549): > 15.3 µM; IC50 (A2780): > 15.3 µM; IC50 (MCF7): > 15.3 µM; IC50 (Bel-7402): > 15.3 µM; IC50 (BGC-823): > 15.3 µM

What does the source list for `COc1ccc2c(ccc3c(-c4c(O)cc(OC)c5c4ccc4cc(O)ccc45)c(O)cc(OC)c32)c1`?
IC50 (WISH): > 10.2 µM; IC50 (HCT-8): > 10.2 µM; IC50 (A549): > 10.2 µM; IC50 (A2780): > 10.2 µM; IC50 (MCF7): > 10.2 µM; IC50 (Bel-7402): > 10.2 µM; IC50 (BGC-823): > 10.2 µM
